Compound activity: PubChem BioAssay, The Scripps Research Institute Molecular Screening Center
An excerpt weighted towards active compounds, which were near 3.3% of everything screened.
PRMT1 inh: blocks human protein arginine methyltransferase 1; recombinant PRMT1, activity-based probe fluorescence polarization; inhibition, % at 2.79 µM; Q99873; 370,000 compounds, 1.3% hits;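 active means inhibition above about 21% made by adding two undisclosed values, limit read from the data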
TCR CD3 inh: inhibitors of human TCR-CD3 interaction | TAMRA-labeled TCR probe fluorescence, biochemical | inhibition, % at 9.4 µM | 360,000 compounds, 0.37% hits | AID 651800; in the data active means inhibition above about 19%;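 further: recombinant mutant TCR 2C K166C tagged with TAMRA read by polarization; 0% = receptor in buffer alone and 100% = receptor with positive control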
rCAG RNA binder: molecules binding r(CAG) RNA repeats; r(CAG) RNA repeat, TO-PRO-1 dye displacement fluorescence; inhibition, % at 3 µM; 370,000 compounds, 1.3% hits; AID 651821;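 active means inhibition above the plate cutoff, the mean of all test compounds on that plate plus 3 SD, cut at about 35% in these data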;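 further: 0% = DMSO alone and 100% = 100 µM mitoxantrone as full dye displacement; higher means more dye released from RNA so lower well fluorescence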
mABHD4 FP: inhibitors of mouse ABHD4; Q8VD66; purified mABHD4, FP-Rh probe fluorescence polarization; inhibition, % at 8.92 µM; 370,000 compounds, 0.54% hits; AID 720543;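 active means inhibition exceeding the mean over every tested compound plus 3 SD, cut at about 30% in these data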;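 further: 0% = plate median of compound wells and 100% = S159A mutant with DMSO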
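Assay system: Wild-type mouse ABHD4 protein | Medium: HEPES pH 7.0 buffer, 150 mM NaCl, 0.01% Pluronic F-127 | Incubation: Enzyme–compound pre-incubation 45 min, then probe 60 min, both 25 °C | Technique: Fluorescence polarization with parallel and perpendicular emission, 525/598 nm | Evaluation: % inhibition of FP-Rh probe binding versus controls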
SIAE primary: blocks human sialic acid acetylesterase. AID 1053197. SIAE FP-Rh probe binding, fluorescence polarization. inhibition, % at 9.66 µM. Q9HAT2. 370,000 compounds, 0.69% hits;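 active means inhibition above a cutoff: mean of compounds within the control limits plus 3 SD of those, cut at about 17% in these data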;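 further: 0% = plate median of compound wells and 100% = probe without SIAE protein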
Target sequence (Q9HAT2 whole entry, looked up): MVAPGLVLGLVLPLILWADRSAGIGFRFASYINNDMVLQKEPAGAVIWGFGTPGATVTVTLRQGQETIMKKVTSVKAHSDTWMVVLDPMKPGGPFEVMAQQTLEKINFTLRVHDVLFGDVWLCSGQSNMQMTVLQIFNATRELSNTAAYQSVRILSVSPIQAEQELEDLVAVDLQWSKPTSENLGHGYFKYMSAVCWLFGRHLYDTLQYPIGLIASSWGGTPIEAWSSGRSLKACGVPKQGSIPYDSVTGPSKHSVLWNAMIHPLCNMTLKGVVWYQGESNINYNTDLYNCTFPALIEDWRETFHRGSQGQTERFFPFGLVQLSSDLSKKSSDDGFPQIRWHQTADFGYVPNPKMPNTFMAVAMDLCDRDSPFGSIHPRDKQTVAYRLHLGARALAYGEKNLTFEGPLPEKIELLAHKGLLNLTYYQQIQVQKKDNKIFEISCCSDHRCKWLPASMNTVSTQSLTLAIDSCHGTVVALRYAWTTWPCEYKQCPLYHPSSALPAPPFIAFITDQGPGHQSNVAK
PRMT1 confirm: PRMT1 (human) inhibition, FP confirmation | shares compounds with PRMT1 inh | recombinant His-PRMT1, activity-based probe fluorescence polarization | inhibition, % at 2.79 µM | 3,300 compounds, 42% hits;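 active means mean inhibition across replicates above the hit cutoff derived for the earlier primary screen, cut at about 22% in these data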
ABHD4 confirm: ABHD4 (mouse) inhibition, FP confirmation | shares compounds with mABHD4 FP | purified mABHD4, FP-Rh probe fluorescence polarization | inhibition, % at 8.92 µM | 1,800 compounds, 55% hits | AID 720658;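 active means mean inhibition across replicates above the hit cutoff set in the primary screen, cut at about 30% in these data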;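 further: 0% = wild-type ABHD4 with DMSO and 100% = catalytically dead S159A mutant with DMSO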
SIAE confirm: human SIAE inhibition, confirmation; shares compounds with SIAE primary; SIAE FP-Rh activity-based probe, fluorescence polarization; inhibition, % at 9.66 µM; 2,300 compounds, 13% hits; AID 1117263;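 active means mean inhibition of the replicates above the hit cutoff set in the primary screen, cut at about 17% in these data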;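 further: 0% = SIAE with DMSO and probe and 100% = probe without SIAE; inhibitors lower polarization as more probe stays unbound to SIAE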
* hit, by the source's call; x = no result shown.

SMILES	PRMT1 inh	TCR CD3 inh	rCAG RNA binder	mABHD4 FP	SIAE primary	PRMT1 confirm	ABHD4 confirm	SIAE confirm
CCOC(=S)SCc1cn2ccccc2n1	10	9	-2	2	-1	x	x	x
CC1(C(=O)NS(=O)(=O)c2ccc(F)cc2F)CCN1C(=O)Cc1ccccc1Cl (stereo unspecified)	7	-4	7	-1	-2	x	x	x
O=c1ccc2cc(O)c(O)cc2o1	32*	15	9	50*	6	3	2	x
O=C(CCCl)NC1CCCCN(Cc2ccc(OC(F)(F)F)cc2)C1=O (stereo unspecified)	-5	x	-3	-3	5	x	x	x
CCCCNC(=O)C[C@H]1C[C@@]2(C(=O)OC)C(=C[C@H](C3CCCC3)O[C@@H]2C)N(Cc2ccccc2)C1=O	2	-5	0	0	-1	x	x	x
Cc1occc1-c1nnc(SCC(=O)Nc2ccncc2)n1-c1ccccc1	12	x	9	1	2	x	x	x
Cc1cc(C)n2c(Nc3ccc4c(c3)OCCO4)c(-c3ccc(C)o3)nc2n1	31*	9	23	17	17*	3	x	4
Cn1c(=O)c(Nc2ccc(O)cc2)c2c3c(cccc31)C(=O)c1ccccc1-2	105*	16	-43	74*	26*	32*	65*	14
COc1ccc(C2Nc3ccccc3C(=O)N2NS(=O)(=O)c2ccccc2)c(OC)c1 (stereo unspecified)	3	-6	7	3	1	x	x	x
CN(C)S(=O)(=O)c1cccc(NC(=S)N/N=C/c2ccc(O)c(O)c2O)c1	36*	51*	59*	32*	35*	84*	82*	27*
CCCCCCCCCC(=O)O	-1	-5	1	3	9	x	x	x
Cc1ccc(OCC(=O)c2cc(C)n(-c3ccccc3)c2C)c([N+](=O)[O-])n1	2	2	-1	18	4	x	x	x
Cc1ccc(/C=C2\C(=O)NC(=O)N2C)o1	36*	0	0	2	19*	37*	x	0
COCCN(C(=O)CSc1nnc(-c2ccccc2C)n1C)c1c(N)n(Cc2ccccc2)c(=O)[nH]c1=O	28*	-1	-3	-1	15	33*	x	x
CN(CCc1ccccn1)C1CC(=O)N(c2ccc(Cl)cc2)C1=O (stereo unspecified)	80*	-2	6	1	-5	16	x	x
Nc1ccc(-c2cnc3ccccc3n2)cc1	2	2	-4	3	-3	x	x	x
CC(C1SC(=S)NC1=O)C1SC(=S)NC1=O (stereo unspecified)	89*	7	16	46*	-3	51*	20	x
CCC(=O)Nc1cc(OC)c(NC(=S)Nc2ccccc2CC)cc1OC	47*	3	2	43*	11	-3	-5	x
CCOC(=O)C1(c2ccccc2)CCCNC1=O (stereo unspecified)	0	-7	0	-2	1	x	x	x
O=c1c2c([N+](=O)[O-])cc([N+](=O)[O-])cc2sn1Cc1ccccc1	96*	0	3	32*	25*	97*	26	20*
CCCCNc1ccc2c3c(cccc13)C(=O)N(CCCC)C2=O	155*	4	-310	52*	19*	133*	68*	18*
COc1ccc2c(c1OC)C(=O)N1c3ccccc3N=C(c3ccc([N+](=O)[O-])cc3)CC21 (stereo unspecified)	32*	3	2	3	21*	7	x	2
Cc1c(NC(=O)C2CCCN(S(=O)(=O)c3ccccc3[N+](=O)[O-])C2)c(=O)n(-c2ccccc2)n1C (stereo unspecified)	-10	x	1	1	-3	x	x	x
Cc1cccc(NC(=O)CSc2nnc(-c3ccco3)c(-c3ccco3)n2)c1	42*	6	42*	44*	16	52*	44*	x
CCN(CCNC(=O)[C@H]1C=C(OC)C(=O)C[C@H](c2ccccc2)[C@H]1C)C(C)=O	-1	x	3	0	3	x	x	x
CCC[C@H]1[C@@H](OC(=O)NCc2ccc(C)cc2)CC[C@@]23CCCN2C(=O)CCC[C@@H]13	-1	x	x	2	0	x	x	x
